In ChEMBL document CHEMBL1149786, “Synthesis and antihypertensive effects of new methylthiomorpholinphenol derivatives” (2008):
Calls of active or inactive are those of the source. The calls are words filed in the database; no cut-off is given here.

Assays:
[1] = test system: Rattus norvegicus; assay: Hypotensive effect in anesthetized Wistar rat arterial pressure model assessed as decrease in heart rate at 0.01 mg/kg administered through femoral vein; assay type: functional, organism-based; set-up: dose 0.01 mg/kg
Outline: (§1)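 Male Wistar rats (280–320 g) under sodium pentobarbital (45 mg/kg, ip), tracheotomised. Right carotid cannulated (PE50) to a pressure transducer recording systolic, diastolic and mean arterial pressure and heart rate. Cumulative iv doses via femoral vein every 5 min: test series 0.0001–10 mg/kg, reference drugs 0.0001–1.0 mg/kg, n = 5. Change measured from pre-dose basal; ED50 taken from a fitted dose–effect model.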

[2] = test system: Rattus norvegicus; assay: Hypotensive effect in anesthetized Wistar rat arterial pressure model assessed as decrease in heart rate at 0.1 mg/kg administered through femoral vein; assay type: functional, organism-based; set-up: dose 0.1 mg/kg; outline: as §1
[3] = test system: Rattus norvegicus; assay: Hypotensive effect in anesthetized Wistar rat arterial pressure model assessed as decrease in heart rate at 1.0 mg/kg administered through femoral vein; assay type: functional, organism-based; set-up: dose 1 mg/kg; outline: as §1
[4] = test system: Rattus norvegicus; assay: Hypotensive effect in anesthetized Wistar rat arterial pressure model assessed as decrease in heart rate at 10.0 mg/kg administered through femoral vein; assay type: functional, organism-based; set-up: dose 10 mg/kg; outline: as §1
[5] = test system: Rattus norvegicus; assay: Hypotensive effect in anesthetized Wistar rat arterial pressure model assessed as decrease in heart rate at 3.1 mg/kg administered through femoral vein; assay type: functional, organism-based; set-up: dose 3.1 mg/kg; outline: as §1
[6] = test system: Rattus norvegicus; assay: Antihypertensive effect in anesthetized Wistar rat; assay type: functional; outline: as §1
[7] = test system: Rattus norvegicus; assay: Antihypertensive effect in spontaneous hypertensive Wistar rat model assessed as maximum decrease in systolic arterial pressure at 1.0 mg/kg, po after 60 mins; assay type: functional, Artery
Outline: (§2)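 Conscious spontaneously hypertensive rats given a single oral dose of 1.0 mg/kg. Systolic and diastolic pressure and heart rate followed over 2.0 h. The largest fall from baseline and the time at which it occurred were recorded for each variable.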

[8] = test system: Rattus norvegicus; assay: Antihypertensive effect in spontaneous hypertensive Wistar rat model assessed as maximum decrease in diastolic arterial pressure at 1.0 mg/kg, po after 60 mins; assay type: functional, Artery; outline: as §2
[9] = test system: Rattus norvegicus; assay: Antihypertensive effect in spontaneous hypertensive Wistar rat model assessed as maximum decrease in heart rate per min at 1.0 mg/kg, po after 120 mins; assay type: functional; outline: as §2
[10] = test system: Rattus norvegicus; assay: Hypotensive effect in anesthetized Wistar rat arterial pressure model at 1.0 mg/kg administered through femoral vein; assay type: functional, organism-based; set-up: dose 1 mg/kg; details: Artery; outline: as §1
[11] = test system: Rattus norvegicus; assay: Hypotensive effect in anesthetized Wistar rat arterial pressure model at 3.1 mg/kg administered through femoral vein; assay type: functional, organism-based; set-up: dose 3.1 mg/kg; details: Artery; outline: as §1
[12] = test system: Rattus norvegicus; assay: Hypotensive effect in anesthetized Wistar rat arterial pressure model at 10.0 mg/kg administered through femoral vein; assay type: functional, organism-based; set-up: dose 10 mg/kg; details: Artery; outline: as §1
[13] = test system: Rattus norvegicus; assay: Hypotensive effect in anesthetized Wistar rat arterial pressure model at 0.0001 mg/kg administered through femoral vein; assay type: functional, organism-based; set-up: dose 0.0001 mg/kg; details: Artery; outline: as §1
[14] = test system: Rattus norvegicus; assay: Hypotensive effect in anesthetized Wistar rat arterial pressure model at 0.001 mg/kg administered through femoral vein; assay type: functional, organism-based; set-up: dose 0.001 mg/kg; details: Artery; outline: as §1
[15] = test system: Rattus norvegicus; assay: Hypotensive effect in anesthetized Wistar rat arterial pressure model at 0.1 mg/kg administered through femoral vein; assay type: functional, organism-based; set-up: dose 0.1 mg/kg; details: Artery; outline: as §1
[16] = test system: Rattus norvegicus; assay: Antihypertensive effect in spontaneous hypertensive Wistar rat model assessed as maximum decrease in systolic arterial pressure at 1.0 mg/kg, po after 100 mins; assay type: functional, Artery; outline: as §2
[17] = test system: Rattus norvegicus; assay: Antihypertensive effect in spontaneous hypertensive Wistar rat model assessed as maximum decrease in heart rate per min at 1.0 mg/kg, po after 100 mins; assay type: functional; outline: as §2
[18] = test system: Rattus norvegicus; assay: Antihypertensive effect in anesthetized Wistar rat assessed as reduction of systolic arterial pressure at 1 mg/kg administered through femoral vein; assay type: functional, organism-based; set-up: dose 1 mg/kg; details: Artery; outline: as §1
[19] = test system: Rattus norvegicus; assay: Antihypertensive effect in anesthetized Wistar rat assessed as reduction of diastolic arterial pressure at 1 mg/kg administered through femoral vein; assay type: functional, organism-based; set-up: dose 1 mg/kg; details: Artery; outline: as §1
[20] = test system: Rattus norvegicus; assay: Antihypertensive effect in spontaneous hypertensive Wistar rat model assessed as maximum decrease in systolic arterial pressure at 1.0 mg/kg, po after 50 mins; assay type: functional, Artery; outline: as §2
[21] = test system: Rattus norvegicus; assay: Antihypertensive effect in spontaneous hypertensive Wistar rat model assessed as maximum decrease in diastolic arterial pressure at 1.0 mg/kg, po after 100 mins; assay type: functional, Artery; outline: as §2
[22] = test system: Rattus norvegicus; assay: Antihypertensive effect in spontaneous hypertensive Wistar rat model assessed as maximum decrease in heart rate per min at 1.0 mg/kg, po after 70 mins; assay type: functional; outline: as §2
[23] = test system: Rattus norvegicus; assay: Antihypertensive effect in anesthetized Wistar rat assessed as reduction of mean arterial pressure at 1 mg/kg administered through femoral vein; assay type: functional, organism-based; set-up: dose 1 mg/kg; details: Artery
Outline: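 Male Wistar rats (280–320 g) anesthetized with sodium pentobarbital (45 mg/kg ip), tracheotomized; right carotid artery cannulated to a pressure transducer recording systolic, diastolic and mean arterial pressure and heart rate. Compounds given IV via femoral vein as cumulative dose–effect curve (0.0001–10 mg/kg), doses every five minutes; n = 5.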

[24] = test system: Rattus norvegicus; assay: Antihypertensive effect in spontaneous hypertensive Wistar rat model assessed as maximum decrease in systolic arterial pressure at 1.0 mg/kg, po after 90 mins; assay type: functional, Artery; outline: as §2
[25] = test system: Rattus norvegicus; assay: Antihypertensive effect in spontaneous hypertensive Wistar rat model assessed as maximum decrease in diastolic arterial pressure at 1.0 mg/kg, po after 90 mins; assay type: functional, Artery; outline: as §2
[26] = test system: Rattus norvegicus; assay: Hypotensive effect in anesthetized Wistar rat arterial pressure model at 0.01 mg/kg administered through femoral vein; assay type: functional, organism-based; set-up: dose 0.01 mg/kg; details: Artery; outline: as §1
[27] = test system: Rattus norvegicus; assay: Hypotensive effect in anesthetized Wistar rat arterial pressure model assessed as decrease in heart rate at 0.0001 mg/kg administered through femoral vein; assay type: functional, organism-based; set-up: dose 0.0001 mg/kg; outline: as §1
[28] = test system: Rattus norvegicus; assay: Hypotensive effect in anesthetized Wistar rat arterial pressure model assessed as decrease in heart rate at 0.001 mg/kg administered through femoral vein; assay type: functional, organism-based; set-up: dose 0.001 mg/kg; outline: as §1
[29] = test system: Rattus norvegicus; assay: Antihypertensive effect in spontaneous hypertensive Wistar rat model assessed as maximum decrease in heart rate per min at 1.0 mg/kg, po after 110 mins; assay type: functional; outline: as §2
[30] = test system: Rattus norvegicus; assay: Antihypertensive effect in anesthetized Wistar rat assessed as change mean arterial pressure at 10.0 mg/kg administered through femoral vein; assay type: functional, Artery; outline: as §1
[31] = test system: Rattus norvegicus; assay: Antihypertensive effect in anesthetized Wistar rat assessed as change systolic arterial pressure at 10.0 mg/kg administered through femoral vein; assay type: functional, Artery; outline: as §1
[32] = test system: Rattus norvegicus; assay: Antihypertensive effect in anesthetized Wistar rat assessed as change diastolic arterial pressure at 10.0 mg/kg administered through femoral vein; assay type: functional, Artery; outline: as §1
[33] = test system: Rattus norvegicus; assay: Antihypertensive effect in spontaneous hypertensive Wistar rat model assessed as maximum decrease in systolic arterial pressure at 1.0 mg/kg, po after 80 mins; assay type: functional, Artery; outline: as §2
[34] = test system: Rattus norvegicus; assay: Antihypertensive effect in spontaneous hypertensive Wistar rat model assessed as maximum decrease in diastolic arterial pressure at 1.0 mg/kg, po after 80 mins; assay type: functional, Artery; outline: as §2
[35] = test system: Rattus norvegicus; assay: Antihypertensive effect in spontaneous hypertensive Wistar rat model assessed as maximum decrease in heart rate per min at 1.0 mg/kg, po after 80 mins; assay type: functional; outline: as §2

Oc1cc(O)c(CN2CCSCC2)cc1CN1CCSCC1
Activity [1]: Active
Activity [2]: Active
Activity [3]: Active
Activity [4]: Active
Activity [5]: Active
ED50 [6]: 0.363 mg/kg
Activity [7]: 45.6 mmHg
Activity [8]: 29.2 mmHg
Activity [9]: 92.5

CC(C)(c1ccc(O)c(CN2CCSCC2)c1)c1ccc(O)c(CN2CCSCC2)c1
Activity [10]: Active
Activity [11]: Active
Activity [12]: Active
Activity [13]: Active
Activity [1]: Active
Activity [2]: Active
Activity [3]: Active
Activity [4]: Active
Activity [5]: Active
ED50 [6]: 1.41 mg/kg
Activity [7]: 28.1 mmHg
Activity [8]: 12.6 mmHg
Activity [9]: 106.566

CC(C)(C)c1ccc(O)c(CN2CCSCC2)c1
Activity [10]: Active
Activity [11]: Active
Activity [12]: Active
Activity [14]: Active
Activity [15]: Active
Activity [1]: Active
Activity [2]: Active
Activity [3]: Active
Activity [4]: Active
ED50 [6]: 1.04 mg/kg
Activity [16]: 71.5 mmHg
Activity [8]: 31.8 mmHg
Activity [17]: 148 beats/min

C[C@H](CS)C(=O)N1CCC[C@H]1C(=O)O [CAPTOPRIL]
ED50 [6]: 0.00062 mg/kg
Activity [18]: Active
Activity [19]: Active
Activity [20]: 42 mmHg
Activity [21]: 36.5 mmHg
Activity [22]: 52.04

CC(C)(C)c1cc(CN2CCSCC2)c(O)c(CN2CCSCC2)c1
Activity [10]: Active
Activity [11]: Active
Activity [12]: Active
Activity [14]: Active
Activity [15]: Active
Activity [13]: Active
Activity [3]: Active
Activity [4]: Active
Activity [5]: Active
ED50 [6]: 0.411 mg/kg
Activity [23]: Active
Activity [24]: 95.8 mmHg
Activity [25]: 48.2 mmHg
Activity [17]: 160 beats/min
Activity [26]: Active

Oc1ccc(Cl)cc1CN1CCSCC1
Activity [10]: Active
Activity [11]: Active
Activity [12]: Active
Activity [27]: Active
Activity [28]: Active
Activity [1]: Active
ED50 [6]: 2.21 mg/kg
Activity [16]: 73.9 mmHg
Activity [21]: 46.7 mmHg
Activity [29]: 72.2

CCCCc1nc(Cl)c(CO)n1Cc1ccc(-c2ccccc2-c2nnn[nH]2)cc1 [LOSARTAN]
Activity [30]: 41.31 mmHg
Activity [31]: 43.62 mmHg
Activity [32]: 45.64 mmHg
ED50 [6]: 0.0282 mg/kg
Activity [33]: 82.3 mmHg
Activity [34]: 66.3 mmHg
Activity [35]: 38.37

O=C(N[C@H]1CCS[C@H]2CCC[C@@H](C(=O)O)N2C1=O)[C@@H](S)Cc1ccccc1 [OMAPATRILAT]
ED50 [6]: 0.0058 mg/kg
